Source: ChEMBL document CHEMBL1137377, “Evaluation of azasterols as anti-parasitics” (J Med Chem, 2006)

Assays:
[1] = tested on: Trypanosoma brucei rhodesiense; test: Antitrypanosomal activity against Trypanosoma brucei rhodesiense trypomastigotes; type: functional; conditions: read-out: ED50 (the source's name)
Method in brief: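 Bloodstream-form STIB900 trypomastigotes grown in HMI-18 + 15% HIFCS at 37 °C, 5% CO2. Seeded at 2 × 10^5/mL onto drug dilutions (top 30 µg/mL) for 72 h. Alamar Blue read 5-6 h later by fluorescence (ex/em 530/585 nm). ED50 by curve fitting.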

Leishmania donovani = test: Antileishmanial activity against Leishmania donovani amastigotes in CD1 mouse macrophage; type: functional, organism-based; conditions: read-out: ED50 (the source's name)
Method in brief: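 Peritoneal macrophages from starch-induced CD1 mice, kept 24 h in RPMI1640 + 10% HIFCS at 37 °C, 5% CO2. Infected with L. donovani MHOM/ET/67/L82 amastigotes from hamster spleen at 5 parasites:1 macrophage. After 24 h, drug exposure for 5 days, overlay replaced day 3. Top concentration 30 µg/mL, quadruplicate. Slides methanol-fixed, Giemsa-stained, counted microscopically. ED50 by curve fitting.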

KB = test: Cytotoxicity against KB cell line; type: functional; conditions: Homo sapiens, read-out: TD50 (the source's name)
Trypanosoma cruzi = test: Antitrypanosomal activity against Trypanosoma cruzi trypomastigotes in CD1 mouse macrophage; type: functional; conditions: read-out: ED50 (the source's name)
Method in brief: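 Starch-induced CD1 peritoneal macrophages plated at 4 × 10^5/mL, infected after 24 h with T. cruzi Tulahuan LAC-Z trypomastigotes. 24 h later, drug exposure for 3 days. ED50 by curve fitting.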

Plasmodium falciparum = test: Antimalarial activity against Plasmodium falciparum 3D7; type: functional, organism-based; conditions: read-out: ED50 (the source's name)
Method in brief: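 Synchronized ring-stage 3D7 culture at 1% parasitemia in RPMI 1640, 5% hematocrit, 37 °C, 5% CO2. Top final drug concentration 30 µg/mL. After 24 h, (3H)-hypoxanthine added (0.2 µCi/well), then 48 h further incubation. Plates freeze/thawed and harvested, and hypoxanthine uptake counted. ED50 by curve fitting.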

| SMILES | EC50 [1] [µM] | EC50 (Leishmania donovani) [µM] | CC50 (KB) [µM] | EC50 (Trypanosoma cruzi) [µM] | EC50 (Plasmodium falciparum) [µM] |
| --- | --- | --- | --- | --- | --- |
| N=C(N)c1ccc(OCCCCCOc2ccc(C(=N)N)cc2)cc1 [PENTAMIDINE] | 0.001 |  |  |  |  |
| C[C@H](C(=O)NCCCC[C@H](NC(=O)OCc1ccccc1)C(=O)O)[C@H]1CC[C@H]2C3CC=C4C[C@@H](O)CC[C@]4(C)[C@H]3CC[C@]12C (some centres not stated) | 1.8 | > 49 | 276 | > 49 |  |
| C[C@H](C(=O)NCCCCCCC(=O)O)[C@H]1CC[C@H]2C3CC=C4C[C@@H](O)CC[C@]4(C)[C@H]3CC[C@]12C (some centres not stated) | 2.32 | > 63 | 252 | 34.5 | > 63 |
| COC(=O)[C@@H](N)CCCCNC(=O)[C@@H](C)[C@H]1CC[C@H]2C3CC=C4C[C@@H](O)CC[C@]4(C)[C@H]3CC[C@]12C (some centres not stated) | 0.55 | 25 | 42 | 11.2 |  |
| CC(=O)O[C@H]1CC[C@@]2(C)C(=CCC3[C@@H]4CC[C@H]([C@H](C)C(=O)NCC[C@H](NC(=O)OC(C)(C)C)C(=O)O)[C@@]4(C)CC[C@@H]32)C1 (some centres not stated) | 17.5 | > 51 |  | 26.8 |  |
| CC(=O)O[C@H]1CC[C@@]2(C)C(=CCC3[C@@H]4CC[C@H]([C@H](C)C(=O)NCCCC[C@H](NC(=O)OCc5ccccc5)C(=O)OCc5ccccc5)[C@@]4(C)CC[C@@H]32)C1 (some centres not stated) | 0.01 | > 40 | > 400 | > 24 | 3.4 |
| COC(=O)CCCNC[C@@H](C)[C@H]1CC[C@H]2C3CC=C4C[C@@H](OC(C)=O)CC[C@]4(C)[C@H]3CC[C@]12C (some centres not stated) | 0.012 | 3.19 | 19.2 | 24.7 | 15.4 |
| CCN(CC)CCCC(C)Nc1ccnc2cc(Cl)ccc12 (configuration not stated) [CHLOROQUINE] |  |  |  |  | 0.003 |
| C[C@H](C(=O)NCCC[C@H](NC(=O)OCc1ccccc1)C(=O)O)[C@H]1CC[C@H]2C3CC=C4C[C@@H](O)CC[C@]4(C)[C@H]3CC[C@]12C (some centres not stated) | 1.33 | > 50 | 32 | > 50 |  |
| CC(=O)O[C@H]1CC[C@@]2(C)C(=CCC3[C@@H]4CC[C@H]([C@H](C)CNCCCCCC(=O)O)[C@@]4(C)CC[C@@H]32)C1 (some centres not stated) | 55.2 | > 62 | 433 | > 62 | > 62 |
| C[C@H](CNCCCCC(=O)O)[C@H]1CC[C@H]2C3CC=C4C[C@@H](O)CC[C@]4(C)[C@H]3CC[C@]12C (some centres not stated) | 30.1 | > 70 | > 695 | 66.2 | > 70 |
| C[C@H](C(=O)NCCC[C@H](N)C(=O)O)[C@H]1CC[C@H]2C3CC=C4C[C@@H](O)CC[C@]4(C)[C@H]3CC[C@]12C (some centres not stated) | 2.38 | > 65 | 651 | > 65 |  |
| CC(=O)O[C@H]1CC[C@@]2(C)C(=CCC3[C@@H]4CC[C@H]([C@H](C)CNCCCCCCCC(=O)O)[C@@]4(C)CC[C@@H]32)C1 (some centres not stated) | 9.11 |  | 59 | 21 | > 58 |
| C[C@H](C(=O)NCCCCC(=O)O)[C@H]1CC[C@H]2C3CC=C4C[C@@H](O)CC[C@]4(C)[C@H]3CC[C@]12C (some centres not stated) | 7.85 | > 67 | 561 | 32.9 | > 67 |
| CC(=O)O[C@H]1CC[C@@]2(C)C(=CCC3[C@@H]4CC[C@H]([C@H](C)CNCCC[C@H](NC(=O)OCc5ccccc5)C(=O)O)[C@@]4(C)CC[C@@H]32)C1 (some centres not stated) | 17.4 | > 48 |  | 18.5 |  |
| C[C@H](C(=O)NCC[C@H](NC(=O)OC(C)(C)C)C(=O)O)[C@H]1CC[C@H]2C3CC=C4C[C@@H](O)CC[C@]4(C)[C@H]3CC[C@]12C (some centres not stated) | > 55 | > 55 | 1270 | 11.2 |  |
| CC(=O)O[C@H]1CC[C@@]2(C)C(=CCC3[C@@H]4CC[C@H]([C@H](C)C(=O)NC[C@H](NC(=O)OC(C)(C)C)C(=O)O)[C@@]4(C)CC[C@@H]32)C1 (some centres not stated) | 2.68 | > 52 |  | 8.7 |  |
| C[C@]12CC[C@H](O)C[C@@H]1CC[C@@H]1[C@@H]2CC[C@@]2(C)[C@H]1CC[C@@H]2[C@@](C)(O)C1CCCCN1 (some centres not stated) | 3.3 | 8.9 | 11.9 | 7.4 |  |
| CC(=O)O[C@H]1CC[C@@]2(C)C(=CCC3[C@@H]4CC[C@H]([C@H](C)CNC[C@H](NC(=O)OC(C)(C)C)C(=O)O)[C@@]4(C)CC[C@@H]32)C1 (some centres not stated) | > 54 | > 54 |  | 4.64 |  |
